In test [1] the target is T1, Thymidylate synthase ThyA (Mycobacterium tuberculosis, UniProt P9WFR9).
T1 sequence (P9WFR9 whole entry): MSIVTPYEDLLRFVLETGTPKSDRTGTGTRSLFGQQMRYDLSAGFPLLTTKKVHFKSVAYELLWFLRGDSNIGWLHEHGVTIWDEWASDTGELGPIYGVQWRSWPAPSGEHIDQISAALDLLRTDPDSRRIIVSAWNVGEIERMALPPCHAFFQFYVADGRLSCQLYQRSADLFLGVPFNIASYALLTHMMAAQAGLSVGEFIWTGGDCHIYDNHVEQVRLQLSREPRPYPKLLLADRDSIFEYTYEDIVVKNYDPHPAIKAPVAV
Put plainly: Inhibition of Mycobacterium tuberculosis His-tagged ThyA-mediated dTMP synthesis expressed in BL21 (DE3) Escherichia coli RbCl cells after 30 mins by photometric assay.

The target in test [2] is T2, Flavin-dependent thymidylate synthase (Mycobacterium tuberculosis) (UniProt P9WG57).
T2 sequence (whole entry): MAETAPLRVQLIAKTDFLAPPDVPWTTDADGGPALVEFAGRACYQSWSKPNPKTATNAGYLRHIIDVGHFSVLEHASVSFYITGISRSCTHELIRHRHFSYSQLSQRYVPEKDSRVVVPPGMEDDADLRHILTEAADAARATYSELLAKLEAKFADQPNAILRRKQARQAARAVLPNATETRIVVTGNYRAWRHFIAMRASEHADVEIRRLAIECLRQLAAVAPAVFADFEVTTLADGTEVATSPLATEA
Description: Inhibition of Mycobacterium tuberculosis ThyX-mediated dTMP synthesis using [5-3H]dUMP as substrate at 50 uM after 10 mins by liquid scintillation counting. The method, boiled down:
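Compounds tested at a single 50 μM dose on purified M. tuberculosis ThyX with 20 μM mTHF, 10 μM FAD, 500 μM NADPH. [5-3H]dUMP (13 Ci/mmol, stock 2 μM) added to start, 10 min at room temperature, TCA/dUMP stop, charcoal cleanup, tritiated water counted by scintillation; percent inhibition relative to control.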

Test [3] concerns the target T3, Flavin-dependent thymidylate synthase (Mycobacterium tuberculosis, UniProt P9WG57).
T3 sequence (P9WG57 whole entry): T2 sequence (whole entry)
Put plainly: Inhibition of Mycobacterium tuberculosis ThyX-mediated dTMP synthesis using [5-3H]dUMP as substrate after 10 mins by liquid scintillation counting. The method, boiled down: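 Purified M. tuberculosis ThyX with 20 μM mTHF, 10 μM FAD and 500 μM NADPH; reaction started with [5-3H]dUMP (13 Ci/mmol, stock 2 μM), run 10 min at room temperature, stopped with TCA/dUMP. Unreacted substrate removed with activated charcoal (15 min on ice, then centrifugation); tritiated water in supernatant counted. IC50 from dose-response curves of percent activity versus control.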

Each structure is given as a SMILES string.

Usually IC50 stands for the concentration at which inhibition is half-maximal. A low value points to greater potency in that assay. Usually inhibition stands for the change of the read-out against control, counted positive when it falls. Read a low inhibition as a response near the control. For `CCCCCCCCCCC#Cc1cn([C@H]2C[C@H](O)[C@@H](COP(=O)(O)O)O2)c(=O)[nH]c1=O`, the IC50 in test [1] was greater than 50 µM; in test [3] it was 27.8 µM. For the same molecule, the inhibition in test [2] was determined as 82.6%.

In the case of `CCCCCCCCCCC#Cc1cn([C@@H]2O[C@H](COP(=O)(O)O)[C@@H](O)[C@@H]2O)c(=O)[nH]c1=O`, the IC50 in test [1] and in test [3] was greater than 50 µM in each case. In addition, the inhibition in test [2] came to 19%.

As for `N#C/C=C/c1cn([C@H]2C[C@H](O)[C@@H](COP(=O)(O)O)O2)c(=O)[nH]c1=O`, the IC50 was greater than 50 µM in test [1] and 7.4 µM in test [3]. Besides, the inhibition in test [2] was found to be 81.3%.

With `CCCCNC(=O)CCCCC#Cc1cn([C@@H]2O[C@H](COP(=O)(O)O)[C@@H](O)[C@@H]2O)c(=O)[nH]c1=O`, the 50% inhibitory concentration (IC50) in test [1] and in test [3] was greater than 50 µM in each case. In test [2], the inhibition turned out to be 21%.

`CCCCCCCC(=O)NCC#Cc1cn([C@H]2C[C@H](O)[C@@H](COP(=O)(O)O)O2)c(=O)[nH]c1=O`: the values for the IC50 in test [1] and in test [3] were greater than 50 µM and 0.91 µM, respectively. This molecule also displayed an inhibition in test [2] of 92.8%.

For `O=c1[nH]c(=O)n([C@H]2C[C@H](O)[C@@H](COP(=O)(O)O)O2)cc1F`, the IC50 in test [1] stood at 0.57 µM; in test [3], 0.29 µM. The molecule also yielded an inhibition in test [2] of 95.1%.

Consider `CCCCCCNC(=O)NCC#Cc1cn([C@H]2C[C@H](O)[C@@H](COP(=O)(O)O)O2)c(=O)[nH]c1=O`, for which the IC50 was greater than 50 µM in test [1] and 4.84 µM in test [3]. This molecule registered an inhibition in test [2] of 90.9%.

Turning to `CCCCCC(=O)NCC#Cc1cn([C@H]2C[C@H](O)[C@@H](COP(=O)(O)O)O2)c(=O)[nH]c1=O`, the 50% inhibitory concentration (IC50) in test [1] is greater than 50 µM; in test [3], 8.61 µM. For the same molecule, the inhibition in test [2] worked out at 89.9%.

Regarding `O=c1[nH]c(=O)n([C@H]2C[C@H](O)[C@@H](COP(=O)(O)O)O2)cc1-c1ccc(F)cc1`, the IC50 is greater than 50 µM in test [1] and 10 µM in test [3]. This molecule also gave an inhibition in test [2] of 74%.

Turning to `CCCCCCCS(=O)(=O)NCC#Cc1cn([C@H]2C[C@H](O)[C@@H](COP(=O)(O)O)O2)c(=O)[nH]c1=O`, the IC50 in test [1] is greater than 50 µM; in test [3], 6.93 µM. For the same molecule, in test [2], the inhibition was 84.7%.

Take `COc1cccc(-c2cn([C@H]3C[C@H](O)[C@@H](COP(=O)(O)O)O3)c(=O)[nH]c2=O)c1`: the concentration for half-maximal inhibition (IC50) in test [1] and in test [3] was greater than 50 µM each time. Further, the inhibition in test [2] amounted to 16%.

With `CCCCNC(=O)CCCCC#Cc1cn([C@H]2C[C@H](O)[C@@H](COP(=O)(O)O)O2)c(=O)[nH]c1=O`, the IC50 in test [1] was greater than 50 µM; in test [3], 8.03 µM. Further, the inhibition in test [2] was found to be 74.6%.

In the case of `CCCC(=O)NCC#Cc1cn([C@H]2C[C@H](O)[C@@H](COP(=O)(O)O)O2)c(=O)[nH]c1=O`, the half-inhibitory concentration (IC50) in test [1] is greater than 50 µM; in test [3] it was 26.2 µM. Further, the inhibition in test [2] stood at 72%.

For the molecule `O=C(Cc1ccccc1)NCC#Cc1cn([C@H]2C[C@H](O)[C@@H](COP(=O)(O)O)O2)c(=O)[nH]c1=O`, the IC50 is greater than 50 µM in test [1] and 7.3 µM in test [3]. In test [2], this molecule returned an inhibition of 86.9%.

(Values after ChEMBL document CHEMBL1821613, “Synthesis and evaluation of 5-substituted 2'-deoxyuridine monophosphate analogues as inhibitors of flavin-dependent thymidylate synthase in Mycobacterium tuberculosis” (J Med Chem, 2011).)
